According to ChEMBL document CHEMBL5303300, “EUbOPEN Chemogenomics Library - Multiplex” (2023):
Where “and” joins values, the source holds several entries; their conditions need not be identical. Equal values may be shown once.

Assays:
Type in all cases: toxicity, cell-based
[1] = system: U2OS; assay: Multiplex assay against U2OS; settings: human, number of replicates 2
How it was run: (§1)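 With compound added, live cells were imaged on a CQ1 microscope at 37°C and 5% CO2; staining with Hoechst33342, BioTracker Green Microtubule Cytoskeleton Dye, MitoTracker Red and Annexin V Alexa Fluor 680 had been done at seeding. The CellPathfinder machine-learning gating scheme split cells into Hoechst high-intensity objects or normal cells, normal cells into healthy, pyknosed or fragmented nuclei, and pyknosed cells into mitotic or apoptotic. The tubulin, mitochondrial-mass and membrane-permeability phenotypes are per cents of healthy-nucleus cells.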

[2] = system: Fibroblast; assay: Multiplex assay against human fibroblast; settings: number of replicates 2; how it was run: as §1
[3] = system: HEK-293T; assay: Multiplex assay against HEK293T; settings: human, number of replicates 2; how it was run: as §1
[4] = 12 h, 1 µM, compound concentration 1 uM
[5] = 12 h, 10 µM, compound concentration 10 uM
[6] = 24 h, 1 µM, compound concentration 1 uM
[7] = 24 h, 10 µM, compound concentration 10 uM
[8] = 48 h, 1 µM, compound concentration 1 uM
[9] = 48 h, 10 µM, compound concentration 10 uM

## Cn1cc(-c2ccc(N(C(=O)NCc3ccccc3)[C@H]3CC[C@H](Nc4ccc(C#N)cn4)CC3)cc2)ccc1=O
[1]; [4]
  Population Apoptotic (%): 50% and 60%
  Population Healthy Nuclei (%): 48% and 86%
  Population Hoechst High Intensity Objects (%): 0%
  Population Membrane Permeable-Phenotype (%): 0% and 3%
  Population Mitochondria Different-Phenotype (%): 5% and 3%
  Population Mitotic Cells (%): 50% and 39%
  Population Normal (%): 100%
  Population Pyknosed Nuclei (%): 14% and 12%
  Population Tubulin-Different-Phenotype (%): 55% and 75%
[1]; [5]
  Population Apoptotic (%): 93% and 59%
  Population Fragmented Nuclei (%): 16% and 12%
  Population Healthy Nuclei (%): 41% and 57%
  Population Hoechst High Intensity Objects (%): 0%
  Population Membrane Permeable-Phenotype (%): 20% and 21%
  Population Mitochondria Different-Phenotype (%): 33% and 16%
  Population Normal (%): 100% and 99%
  Population Pyknosed Nuclei (%): 41% and 30%
  Population Tubulin-Different-Phenotype (%): 40% and 48%
[1]; [6]
  Population Apoptotic (%): 66% and 60%
  Population Healthy Nuclei (%): 40% and 87%
  Population Hoechst High Intensity Objects (%): 0%
  Population Membrane Permeable-Phenotype (%): 0% and 3%
  Population Mitochondria Different-Phenotype (%): 0% and 1%
  Population Mitotic Cells (%): 33% and 40%
  Population Normal (%): 100% and 99%
  Population Pyknosed Nuclei (%): 19% and 9%
  Population Tubulin-Different-Phenotype (%): 63% and 79%
[1]; [7]
  Population Apoptotic (%): 90% and 75%
  Population Fragmented Nuclei (%): 8% and 11%
  Population Healthy Nuclei (%): 31%
  Population Hoechst High Intensity Objects (%): 0%
  Population Membrane Permeable-Phenotype (%): 36% and 21%
  Population Mitochondria Different-Phenotype (%): 27% and 46%
  Population Mitotic Cells (%): 9% and 24%
  Population Normal (%): 100% and 99%
  Population Pyknosed Nuclei (%): 60% and 56%
  Population Tubulin-Different-Phenotype (%): 36% and 69%
[1]; [8]
  Population Apoptotic (%): 85% and 68%
  Population Healthy Nuclei (%): 65% and 88%
  Population Hoechst High Intensity Objects (%): 0%
  Population Membrane Permeable-Phenotype (%): 2% and 1%
  Population Mitochondria Different-Phenotype (%): 0%
  Population Mitotic Cells (%): 14% and 31%
  Population Normal (%): 100%
  Population Pyknosed Nuclei (%): 11% and 8%
  Population Tubulin-Different-Phenotype (%): 70% and 85%
[1]; [9]
  Population Apoptotic (%): 78% and 88%
  Population Fragmented Nuclei (%): 30% and 10%
  Population Healthy Nuclei (%): 23% and 24%
  Population Hoechst High Intensity Objects (%): 0% and 2%
  Population Membrane Permeable-Phenotype (%): 40% and 37%
  Population Mitochondria Different-Phenotype (%): 40% and 37%
  Population Mitotic Cells (%): 21% and 11%
  Population Normal (%): 100% and 97%
  Population Pyknosed Nuclei (%): 45% and 65%
  Population Tubulin-Different-Phenotype (%): 40% and 52%
[2]; [4]
  Population Apoptotic (%): 46%
  Population Fragmented Nuclei (%): 8% and 18%
  Population Healthy Nuclei (%): 72% and 60%
  Population Hoechst High Intensity Objects (%): 0%
  Population Membrane Permeable-Phenotype (%): 6%
  Population Mitochondria Different-Phenotype (%): 1% and 2%
  Population Mitotic Cells (%): 53%
  Population Normal (%): 100%
  Population Pyknosed Nuclei (%): 19% and 21%
  Population Tubulin-Different-Phenotype (%): 9% and 11%
  Total Cell Count: 155 and 181
[2]; [5]
  Population Apoptotic (%): 39% and 40%
  Population Fragmented Nuclei (%): 8% and 9%
  Population Healthy Nuclei (%): 55% and 72%
  Population Hoechst High Intensity Objects (%): 0%
  Population Membrane Permeable-Phenotype (%): 16% and 14%
  Population Mitochondria Different-Phenotype (%): 3%
  Population Mitotic Cells (%): 60% and 59%
  Population Normal (%): 99%
  Population Pyknosed Nuclei (%): 36% and 18%
  Population Tubulin-Different-Phenotype (%): 75% and 55%
  Total Cell Count: 249 and 273
[2]; [6]
  Population Apoptotic (%): 38% and 48%
  Population Fragmented Nuclei (%): 12% and 15%
  Population Healthy Nuclei (%): 73% and 64%
  Population Hoechst High Intensity Objects (%): 0%
  Population Membrane Permeable-Phenotype (%): 4% and 7%
  Population Mitochondria Different-Phenotype (%): 0% and 1%
  Population Mitotic Cells (%): 61% and 51%
  Population Normal (%): 99%
  Population Pyknosed Nuclei (%): 14% and 20%
  Population Tubulin-Different-Phenotype (%): 11%
  Total Cell Count: 149 and 180
[2]; [7]
  Population Apoptotic (%): 54% and 81%
  Population Fragmented Nuclei (%): 10%
  Population Healthy Nuclei (%): 44% and 47%
  Population Hoechst High Intensity Objects (%): 0%
  Population Membrane Permeable-Phenotype (%): 18%
  Population Mitochondria Different-Phenotype (%): 7% and 5%
  Population Mitotic Cells (%): 45% and 18%
  Population Normal (%): 99%
  Population Pyknosed Nuclei (%): 44% and 42%
  Population Tubulin-Different-Phenotype (%): 79% and 63%
  Total Cell Count: 231 and 271
[2]; [8]
  Population Apoptotic (%): 76% and 60%
  Population Fragmented Nuclei (%): 17% and 16%
  Population Healthy Nuclei (%): 68%
  Population Hoechst High Intensity Objects (%): 0%
  Population Membrane Permeable-Phenotype (%): 5% and 2%
  Population Mitochondria Different-Phenotype (%): 0%
  Population Mitotic Cells (%): 23% and 39%
  Population Normal (%): 100%
  Population Pyknosed Nuclei (%): 13% and 15%
  Population Tubulin-Different-Phenotype (%): 8% and 5%
  Total Cell Count: 154 and 186
[2]; [9]
  Population Apoptotic (%): 71% and 83%
  Population Fragmented Nuclei (%): 8% and 15%
  Population Healthy Nuclei (%): 36% and 28%
  Population Hoechst High Intensity Objects (%): 0% and 1%
  Population Membrane Permeable-Phenotype (%): 26% and 22%
  Population Mitochondria Different-Phenotype (%): 8% and 2%
  Population Mitotic Cells (%): 28% and 16%
  Population Normal (%): 99% and 98%
  Population Pyknosed Nuclei (%): 54% and 56%
  Population Tubulin-Different-Phenotype (%): 78% and 65%
  Total Cell Count: 233 and 237
[3]; [4]
  Population Apoptotic (%): 40% and 44%
  Population Fragmented Nuclei (%): 3% and 2%
  Population Healthy Nuclei (%): 83% and 84%
  Population Hoechst High Intensity Objects (%): 5%
  Population Membrane Permeable-Phenotype (%): 2% and 3%
  Population Mitochondria Different-Phenotype (%): 19% and 9%
  Population Mitotic Cells (%): 59% and 55%
  Population Normal (%): 94%
  Population Pyknosed Nuclei (%): 12%
  Population Tubulin-Different-Phenotype (%): 52% and 40%
  Total Cell Count: 571 and 680
[3]; [5]
  Population Apoptotic (%): 52% and 47%
  Population Fragmented Nuclei (%): 12% and 6%
  Population Healthy Nuclei (%): 71% and 78%
  Population Hoechst High Intensity Objects (%): 8% and 10%
  Population Membrane Permeable-Phenotype (%): 8% and 3%
  Population Mitochondria Different-Phenotype (%): 54% and 57%
  Population Mitotic Cells (%): 47% and 52%
  Population Normal (%): 91% and 89%
  Population Pyknosed Nuclei (%): 16% and 15%
  Population Tubulin-Different-Phenotype (%): 92% and 93%
  Total Cell Count: 474 and 388
[3]; [6]
  Population Apoptotic (%): 35% and 31%
  Population Fragmented Nuclei (%): 5% and 4%
  Population Healthy Nuclei (%): 86%
  Population Hoechst High Intensity Objects (%): 8% and 6%
  Population Membrane Permeable-Phenotype (%): 2% and 5%
  Population Mitochondria Different-Phenotype (%): 5% and 4%
  Population Mitotic Cells (%): 65% and 68%
  Population Normal (%): 91% and 93%
  Population Pyknosed Nuclei (%): 7% and 8%
  Population Tubulin-Different-Phenotype (%): 33% and 30%
  Total Cell Count: 908 and 972
[3]; [7]
  Population Apoptotic (%): 55% and 37%
  Population Fragmented Nuclei (%): 4% and 9%
  Population Healthy Nuclei (%): 86% and 77%
  Population Hoechst High Intensity Objects (%): 12% and 11%
  Population Membrane Permeable-Phenotype (%): 3% and 7%
  Population Mitochondria Different-Phenotype (%): 42% and 52%
  Population Mitotic Cells (%): 44% and 62%
  Population Normal (%): 87% and 88%
  Population Pyknosed Nuclei (%): 9% and 12%
  Population Tubulin-Different-Phenotype (%): 91% and 90%
  Total Cell Count: 478 and 532
[3]; [8]
  Population Apoptotic (%): 9% and 8%
  Population Fragmented Nuclei (%): 10% and 11%
  Population Healthy Nuclei (%): 85%
  Population Hoechst High Intensity Objects (%): 9%
  Population Membrane Permeable-Phenotype (%): 6%
  Population Mitochondria Different-Phenotype (%): 1% and 0%
  Population Mitotic Cells (%): 90% and 91%
  Population Normal (%): 90%
  Population Pyknosed Nuclei (%): 3%
  Population Tubulin-Different-Phenotype (%): 14% and 16%
  Total Cell Count: 2214 and 2329
[3]; [9]
  Population Apoptotic (%): 43% and 56%
  Population Fragmented Nuclei (%): 7% and 3%
  Population Healthy Nuclei (%): 79% and 86%
  Population Hoechst High Intensity Objects (%): 10% and 13%
  Population Membrane Permeable-Phenotype (%): 5% and 2%
  Population Mitochondria Different-Phenotype (%): 39% and 30%
  Population Mitotic Cells (%): 56% and 43%
  Population Normal (%): 89% and 86%
  Population Pyknosed Nuclei (%): 12% and 9%
  Population Tubulin-Different-Phenotype (%): 74% and 66%
  Total Cell Count: 578 and 533
